pEC50, pIC50, pKi: −log10 of the molar value.
How the values were obtained:
D(4) dopamine receptor = biological target: T1, D(4) dopamine receptor (Homo sapiens, UniProt P21917); experiment: Displacement of [3H]-N-methylspiperone from recombinant human D4 receptor stably expressed in HEK cell membranes measured after 90 mins by microbeta scintillation counting method
T1 sequence (P21917 whole entry): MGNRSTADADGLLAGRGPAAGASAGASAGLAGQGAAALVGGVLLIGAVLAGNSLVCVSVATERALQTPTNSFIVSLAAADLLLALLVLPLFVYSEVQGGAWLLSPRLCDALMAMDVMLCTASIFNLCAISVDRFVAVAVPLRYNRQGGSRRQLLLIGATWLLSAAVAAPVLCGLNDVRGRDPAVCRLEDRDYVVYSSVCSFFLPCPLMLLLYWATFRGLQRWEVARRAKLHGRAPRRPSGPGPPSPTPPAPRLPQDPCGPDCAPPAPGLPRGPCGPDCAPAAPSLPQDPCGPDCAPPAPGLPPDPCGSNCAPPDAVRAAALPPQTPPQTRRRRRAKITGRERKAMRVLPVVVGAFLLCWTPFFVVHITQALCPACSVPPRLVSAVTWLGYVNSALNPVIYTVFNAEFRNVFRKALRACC

[1] = biological target: 5-hydroxytryptamine receptor 2B (Homo sapiens, UniProt P41595); experiment: Agonist activity at 5HT2B receptor (unknown origin) expressed in HEK293 cells co-expressing Gq assessed as induction of calcium mobilization measured at 1 sec interval for 60 secs by Fluo-4 calcium dye based FLIPR assay; format: cell-based; conditions: hek293, 1 min
Sequence of 5-hydroxytryptamine receptor 2B (P41595 whole entry): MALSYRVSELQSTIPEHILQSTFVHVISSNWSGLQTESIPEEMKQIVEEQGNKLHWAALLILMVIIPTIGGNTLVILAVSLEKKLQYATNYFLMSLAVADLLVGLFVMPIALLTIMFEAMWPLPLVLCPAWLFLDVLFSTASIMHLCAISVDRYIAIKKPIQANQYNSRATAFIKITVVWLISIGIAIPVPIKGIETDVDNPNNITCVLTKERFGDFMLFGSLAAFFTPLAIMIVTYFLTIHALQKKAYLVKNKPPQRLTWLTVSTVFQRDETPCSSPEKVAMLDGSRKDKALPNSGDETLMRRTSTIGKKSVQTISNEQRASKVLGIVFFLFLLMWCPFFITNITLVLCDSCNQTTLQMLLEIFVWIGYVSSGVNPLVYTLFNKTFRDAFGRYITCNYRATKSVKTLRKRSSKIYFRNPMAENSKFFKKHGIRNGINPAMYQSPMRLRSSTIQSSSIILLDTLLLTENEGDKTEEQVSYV

[2] = biological target: T2, 5-hydroxytryptamine receptor 2C (Homo sapiens, UniProt P28335); experiment: Displacement of [3H]-Mesulergine from recombinant human 5HT2C receptor expressed in HEKT cell membranes measured after 90 mins by microbeta scintillation counting method
T2 sequence (P28335 whole entry): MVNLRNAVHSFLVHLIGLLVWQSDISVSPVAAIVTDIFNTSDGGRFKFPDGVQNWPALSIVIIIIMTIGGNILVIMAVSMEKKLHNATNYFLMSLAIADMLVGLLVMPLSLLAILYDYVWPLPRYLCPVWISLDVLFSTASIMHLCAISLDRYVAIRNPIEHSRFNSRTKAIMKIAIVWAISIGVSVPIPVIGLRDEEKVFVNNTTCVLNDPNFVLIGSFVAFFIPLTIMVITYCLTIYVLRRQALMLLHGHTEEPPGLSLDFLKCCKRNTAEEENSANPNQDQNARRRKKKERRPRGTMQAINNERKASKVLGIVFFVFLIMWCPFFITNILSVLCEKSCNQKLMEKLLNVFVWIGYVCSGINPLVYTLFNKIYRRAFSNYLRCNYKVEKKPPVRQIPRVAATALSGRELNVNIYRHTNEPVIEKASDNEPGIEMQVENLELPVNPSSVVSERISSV

[3] = biological target: T2, 5-hydroxytryptamine receptor 2C; experiment: Agonist activity at human 5HT2C receptor stably expressed in HEK293 cells co-expressing Gq assessed as induction of calcium mobilization measured at 1 sec interval for 60 secs by Fluo-4 calcium dye based FLIPR assay; format: functional, cell-based
In short: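 HEK293 cells stably expressing 5-HT2C, plated overnight in DMEM with 1% dialyzed FBS (15,000 cells/well), loaded with Fluo-4 Direct in HBSS/20 mM HEPES pH 7.4/2.5 mM probenecid for 50 min at 37 °C, then 10 min at room temperature. FLIPR read 1/s for 2 min; 10 s baseline subtracted from peak within 60 s; fold of basal. Mean of ≥3 experiments.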

[4] = biological target: 5-hydroxytryptamine receptor 2A (Homo sapiens, UniProt P28223); experiment: Agonist activity at 5HT2A receptor (unknown origin) expressed in HEK293 cells co-expressing Gq assessed as induction of calcium mobilization measured at 1 sec interval for 60 secs by Fluo-4 calcium dye based FLIPR assay; format: cell-based; conditions: hek293, 1 min
Sequence of 5-hydroxytryptamine receptor 2A (P28223 whole entry): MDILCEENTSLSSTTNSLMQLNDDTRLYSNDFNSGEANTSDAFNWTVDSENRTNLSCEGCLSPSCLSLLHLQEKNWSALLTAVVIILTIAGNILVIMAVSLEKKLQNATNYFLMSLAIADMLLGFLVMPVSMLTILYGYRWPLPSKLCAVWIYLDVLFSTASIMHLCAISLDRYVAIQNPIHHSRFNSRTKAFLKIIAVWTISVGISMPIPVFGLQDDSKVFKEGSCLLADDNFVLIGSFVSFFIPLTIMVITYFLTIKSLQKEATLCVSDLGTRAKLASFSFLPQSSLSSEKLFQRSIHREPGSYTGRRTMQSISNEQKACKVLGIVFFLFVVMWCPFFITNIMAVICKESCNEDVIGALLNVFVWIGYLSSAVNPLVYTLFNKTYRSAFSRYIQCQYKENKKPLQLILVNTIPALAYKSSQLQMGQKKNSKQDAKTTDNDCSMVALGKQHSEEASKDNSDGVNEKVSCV

D(1A) dopamine receptor = D(1A) dopamine receptor (Homo sapiens, UniProt P21728); experiment: Displacement of [3H]-SCH23390 from recombinant human D1 receptor transiently expressed in HEKT cell membranes measured after 90 mins by microbeta scintillation counting method
Sequence of D(1A) dopamine receptor (P21728 whole entry): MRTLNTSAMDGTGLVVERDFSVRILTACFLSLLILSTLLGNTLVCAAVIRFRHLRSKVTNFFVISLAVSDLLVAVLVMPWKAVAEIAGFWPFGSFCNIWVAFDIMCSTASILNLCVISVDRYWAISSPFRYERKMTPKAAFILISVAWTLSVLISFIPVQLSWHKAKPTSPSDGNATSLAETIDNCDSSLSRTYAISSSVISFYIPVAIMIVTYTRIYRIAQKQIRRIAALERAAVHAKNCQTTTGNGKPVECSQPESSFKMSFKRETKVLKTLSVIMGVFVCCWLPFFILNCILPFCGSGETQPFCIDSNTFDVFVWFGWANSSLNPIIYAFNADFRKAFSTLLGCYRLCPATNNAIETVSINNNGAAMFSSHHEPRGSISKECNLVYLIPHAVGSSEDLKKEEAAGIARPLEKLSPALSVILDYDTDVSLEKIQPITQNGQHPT

D(1B) dopamine receptor = D(1B) dopamine receptor (Homo sapiens, UniProt P21918); experiment: Displacement of [3H]-SCH23390 from recombinant human D5 receptor transiently expressed in HEKT cell membranes measured after 90 mins by microbeta scintillation counting method
Sequence of D(1B) dopamine receptor (P21918 whole entry): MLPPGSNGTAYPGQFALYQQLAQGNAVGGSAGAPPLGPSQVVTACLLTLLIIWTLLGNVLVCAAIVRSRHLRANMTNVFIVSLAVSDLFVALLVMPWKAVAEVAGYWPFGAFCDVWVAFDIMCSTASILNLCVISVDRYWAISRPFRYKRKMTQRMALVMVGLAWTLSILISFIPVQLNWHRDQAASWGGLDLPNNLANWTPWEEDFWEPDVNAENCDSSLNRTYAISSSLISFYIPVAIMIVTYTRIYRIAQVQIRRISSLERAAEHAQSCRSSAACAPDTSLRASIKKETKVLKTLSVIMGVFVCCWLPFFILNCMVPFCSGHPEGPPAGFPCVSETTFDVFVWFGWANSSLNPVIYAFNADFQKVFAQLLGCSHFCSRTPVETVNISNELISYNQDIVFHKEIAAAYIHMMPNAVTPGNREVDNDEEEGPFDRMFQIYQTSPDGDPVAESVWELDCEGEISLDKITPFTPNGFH

D(2) dopamine receptor = D(2) dopamine receptor (Homo sapiens, UniProt P14416); experiment: Displacement of [3H]-N-methylspiperone from recombinant human D2 receptor stably expressed in fibroblast cell membranes measured after 90 mins by microbeta scintillation counting method
Sequence of D(2) dopamine receptor (P14416 whole entry): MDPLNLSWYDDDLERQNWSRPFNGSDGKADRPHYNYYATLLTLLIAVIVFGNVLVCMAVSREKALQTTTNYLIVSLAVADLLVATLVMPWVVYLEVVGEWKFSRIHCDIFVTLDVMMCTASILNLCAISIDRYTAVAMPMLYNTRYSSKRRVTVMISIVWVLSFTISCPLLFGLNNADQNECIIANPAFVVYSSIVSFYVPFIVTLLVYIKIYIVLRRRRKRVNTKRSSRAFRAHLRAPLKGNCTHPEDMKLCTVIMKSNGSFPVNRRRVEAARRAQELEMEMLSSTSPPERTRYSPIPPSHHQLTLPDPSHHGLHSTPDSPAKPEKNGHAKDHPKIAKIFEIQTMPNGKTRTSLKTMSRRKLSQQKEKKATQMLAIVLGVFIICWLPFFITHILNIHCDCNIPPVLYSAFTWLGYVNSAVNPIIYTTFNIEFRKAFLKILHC

[5] = Drug level in ICR mouse plasma at 5 mg/kg, iv measured after 0.5 hrs by LC-MS/MS analysis; format: ADME, organism-based
In short: (§1)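 Male ICR mice (6-8 weeks, ~25 g) received compound in saline, 5 mg/kg iv or 10 mg/kg po. Brains collected at 0.5 and 2.0 h, saline-washed, weighed, homogenized in cold 50% methanol (1 g:3 mL). Plasma prepared from orbital blood. Samples held at -80 °C; LC-MS/MS quantitation. Brain/plasma ratio calculated from the two concentrations.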

[6] = Half life in ICR mouse at 10 mg/kg, po by LC-MS/MS analysis; format: ADME, organism-based; conditions: in vivo
In short: (§2)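 Male ICR mice (6-8 weeks, ~25 g) dosed with compound dissolved in saline, 5 mg/kg iv or 10 mg/kg po, nine animals per group. Samples stored at -80 °C; drug quantified by LC-MS/MS.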

[7] = MRT in ICR mouse at 5 mg/kg, iv by LC-MS/MS analysis; format: ADME, organism-based; conditions: in vivo; in short: as §2
[8] = Ratio of drug level in ICR mouse brain to plasma at 10 mg/kg, po measured after 0.5 hrs by LC-MS/MS analysis; format: ADME, organism-based; conditions: read-out: BPR; in short: as §1
[9] = Drug level in ICR mouse brain at 5 mg/kg, iv measured after 0.5 hrs by LC-MS/MS analysis; format: ADME, organism-based; in short: as §1
[10] = Half life in ICR mouse at 5 mg/kg, iv by LC-MS/MS analysis; format: ADME, organism-based; conditions: in vivo; in short: as §2
[11] = Drug level in ICR mouse plasma at 5 mg/kg, iv measured after 2 hrs by LC-MS/MS analysis; format: ADME, organism-based; in short: as §1
[12] = Drug level in ICR mouse brain at 5 mg/kg, iv measured after 2 hrs by LC-MS/MS analysis; format: ADME, organism-based; in short: as §1
[13] = Tmax in ICR mouse at 10 mg/kg, po by LC-MS/MS analysis; format: ADME, organism-based; conditions: in vivo; in short: as §2
[14] = AUC (0 to t) in ICR mouse at 10 mg/kg, po by LC-MS/MS analysis; format: ADME, organism-based; conditions: in vivo; in short: as §2
[15] = Drug level in ICR mouse plasma at 10 mg/kg, po measured after 2 hrs by LC-MS/MS analysis; format: ADME, organism-based; in short: as §1
[16] = Drug level in ICR mouse plasma at 10 mg/kg, po measured after 0.5 hrs by LC-MS/MS analysis; format: ADME, organism-based; in short: as §1
[17] = Ratio of drug level in ICR mouse brain to plasma at 5 mg/kg, iv measured after 2 hrs by LC-MS/MS analysis; format: ADME, organism-based; conditions: read-out: BPR; in short: as §1
[18] = Drug level in ICR mouse brain at 10 mg/kg, po measured after 0.5 hrs by LC-MS/MS analysis; format: ADME, organism-based; in short: as §1
[19] = Ratio of drug level in ICR mouse brain to plasma at 10 mg/kg, po measured after 2 hrs by LC-MS/MS analysis; format: ADME, organism-based; conditions: read-out: BPR; in short: as §1
[20] = Drug level in ICR mouse brain at 10 mg/kg, po measured after 2 hrs by LC-MS/MS analysis; format: ADME, organism-based; in short: as §1
[21] = Ratio of drug level in ICR mouse brain to plasma at 5 mg/kg, iv measured after 0.5 hrs by LC-MS/MS analysis; format: ADME, organism-based; conditions: read-out: BPR; in short: as §1
[22] = biological target: T2, 5-hydroxytryptamine receptor 2C; experiment: Antagonist activity at human 5HT2C receptor stably expressed in HEK293 cells co-expressing Gq assessed as inhibition of 5-HT-induced calcium mobilization preincubated for 15 mins followed by 5-HT addition and measured at 1 sec interval for 60 secs by Fluo-4 calcium dye based FLIPR assay; format: functional, cell-based
In short: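 5-HT2C stably transfected HEK293 cells, loaded with Fluo-4 Direct (HBSS, 20 mM HEPES pH 7.4, 2.5 mM probenecid; 50 min 37 °C, 10 min room temperature). Test compound added, then 5-HT (final 1 nM) 15 min later.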

[23] = Cmax in ICR mouse at 10 mg/kg, po by LC-MS/MS analysis; format: ADME, organism-based; parameters: dose 10 mg/kg, route oral; conditions: in vivo; in short: as §2
[24] = Clearance in ICR mouse at 5 mg/kg, iv by LC-MS/MS analysis; format: ADME, organism-based; conditions: in vivo; in short: as §2
[25] = Volume of distribution at steady state in ICR mouse at 5 mg/kg, iv by LC-MS/MS analysis; format: ADME, organism-based; conditions: in vivo, read-out: Vdss; in short: as §2
[26] = MRT in ICR mouse at 10 mg/kg, po by LC-MS/MS analysis; format: ADME, organism-based; conditions: in vivo; in short: as §2
[27] = AUC (0 to t) in ICR mouse at 5 mg/kg, iv by LC-MS/MS analysis; format: ADME, organism-based; conditions: in vivo; in short: as §2
[28] = Oral bioavailability in ICR mouse at 10 mg/kg by LC-MS/MS analysis; format: ADME, organism-based; conditions: in vivo; in short: as §2

Q: With CCCN(CCCCNC(=O)c1ccc(-c2ccccn2)cc1)C[C@H]1C[C@@H]1c1cccc(Cl)c1Cl.Cl as the compound, how does the pKi (D(4) dopamine receptor) read?
A: 6.04

Q: What about the Activity [1] of the same compound?
A: Not Active

Q: What about the pKi [2] of the same compound?
A: 7.35

Q: And the pEC50 [3]?
A: 6.13

Q: What about the Activity [4] of the same compound?
A: Active

Q: And the pKi (D(1A) dopamine receptor)?
A: 5.63

Q: And the pKi (D(1B) dopamine receptor)?
A: < 5.30

Q: With CCCN(CCCCNC(=O)c1cc2ccccc2[nH]1)C[C@H]1C[C@@H]1c1cccc(Cl)c1Cl.Cl as the compound, how does the pKi (D(4) dopamine receptor) read?
A: 6.17

Q: What about the Activity [1] of the same compound?
A: Not Active

Q: What about the pKi [2] of the same compound?
A: 7.21

Q: What about the pEC50 [3] of the same compound?
A: 5.59

Q: And the Activity [4]?
A: Active

Q: What about the pKi (D(1A) dopamine receptor) of the same compound?
A: 5.95

Q: What about the pKi (D(1B) dopamine receptor) of the same compound?
A: < 5.30

Q: What about the pKi (D(2) dopamine receptor) of the same compound?
A: 6.00

Q: What does the source list for CCCN(CCCCNC(=O)c1ccc(-c2ccccn2)cc1)C[C@@H]1C[C@H]1c1cc(F)ccc1OC.Cl?
A: concentration at 0.5 h [5]: 446 ng/mL; half-life [6]: 158 min; MRT [7]: 24.9 min; pKi (D(4) dopamine receptor): 6.24; Kp at 0.5 h [8]: 0.49; concentration at 0.5 h [9]: 530 ng/mL; half-life [10]: 26.2 min; concentration at 2 h [11]: 12.7 ng/mL; Activity [1]: Not Active; pKi [2]: 5.95; concentration at 2 h [12]: 19.4 ng/mL; Tmax [13]: 15 min; AUC(0-t) [14]: 49.5 ng·h/mL; concentration at 2 h [15]: 8.4 ng/mL; concentration at 0.5 h [16]: 16.8 ng/mL; Activity [4]: Active; Kp at 2 h [17]: 1.53; concentration at 0.5 h [18]: 8.21 ng/mL; pKi (D(1A) dopamine receptor): 5.31; Kp at 2 h [19]: 0.79; pKi (D(1B) dopamine receptor): < 5.30; concentration at 2 h [20]: 6.57 ng/mL; Kp at 0.5 h [21]: 1.19; pIC50 [22]: 4.84; Cmax [23]: 43.2 ng/mL; pKi (D(2) dopamine receptor): 5.87; clearance [24]: 126 mL/min/kg; Vd [25]: 3.13 L/kg; MRT [26]: 223 min; AUC(0-t) [27]: 660 ng·h/mL; bioavailability [28]: 3.8%

Q: With CCCN(CCCCNC(=O)c1ccc2ccccc2c1)C[C@H]1C[C@@H]1c1cccc(Cl)c1Cl.Cl as the compound, how does the pKi (D(4) dopamine receptor) read?
A: 6.11

Q: What about the Activity [1] of the same compound?
A: Not Active

Q: What about the pKi [2] of the same compound?
A: 6.86

Q: What about the pEC50 [3] of the same compound?
A: 5.45

Q: What about the Activity [4] of the same compound?
A: Active

Q: And the pKi (D(1A) dopamine receptor)?
A: 5.98

Q: What about the pKi (D(1B) dopamine receptor) of the same compound?
A: < 5.30

Q: And the pKi (D(2) dopamine receptor)?
A: 5.94

From ChEMBL document CHEMBL4402598, “Design and Synthesis of Bitopic 2-Phenylcyclopropylmethylamine (PCPMA) Derivatives as Selective Dopamine D3 Receptor Ligands” (J Med Chem, 2020)
